Calls of active or inactive are those of the source. No cut-off for these calls is given here.
Key:
A-375 [1] = assay: Cytotoxicity against human A-375 cells; format: functional
Outline: (§1)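 Human cancer lines (A375, MDA-MB-231, OMM-1, UPMM-2, CAPAN-2, HepG2, HT-29, HCT116) treated up to 30 μM. CC50 derived from concentration–response viability plots. Mean ± SEM, n ≥ 6. Two-tailed unpaired t test used between compounds.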

[2] = Aqueous kinetic solubility of the compound in PBS at pH 7.4 at 250 uM incubated for 24 hrs by UPLC/MS analysis; format: physicochemical; settings: read-out: Kinetic_solubility
Outline: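 Kinetic solubility measured in phosphate-buffered saline, pH 7.4. Mean of at least two independent experiments, each run in two technical replicates.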

[3] = Tolerability in CD1 mouse assessed as reduction in body weight at 138 micromol/kg, ip administered every other day for 8 days; format: toxicity, organism-based; settings: in vivo, 192 h, dose 138 µmol/kg, time 8 day
Outline: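 Body weight tracked in female CD1 mice under three regimens: 138 μmol/kg (62 mg/kg) ip daily, assessed after 2 days; 138 μmol/kg every other day over 8 days; 69 μmol/kg (31 mg/kg) daily over 8 days.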

[4] = Metabolic stability in mouse liver microsomes assessed as half life preincubated for 15 mins followed by NADPH addition and measured after 1 to 2 hrs by LC-MS/MS analysis; format: ADME, Microsome; settings: liver microsomes, time 75-135 min
Outline: (§2)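 Microsomal stability assessed in mouse, human, rat or dog liver microsomes with NADPH cofactor. Half-life and percent parent remaining at 60 and 120 min reported. Mean of at least two independent experiments, each in two technical replicates.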

[5] = Cytotoxicity against HMECs; format: toxicity, cell-based, HMEC; settings: human, HMEC cells
Outline: (§3)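 BT-474 breast cancer cells and nontumorigenic HMECs treated 48 h with concentrations up to 30 μM. CC50 derived from concentration–response viability plots. Values >30 μM assigned when viability fell by less than 50% of vehicle at 30 μM. Mean ± SEM, n ≥ 3.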

A-375 [6] = assay: Antitumor activity against human A-375 cells xenografted in NMRI-Foxn1nu mouse assessed as effect on autophagy by measuring increase in LC3-II/LC3-I ratio expression at 30 mg/kg, ip administered for 2 days by immunoblotting analysis; format: functional, organism-based; settings: time 2.0 day
Outline: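 Female NMRI-Foxn1nu mice bearing flank subcutaneous xenografts of GFP-LC3 reporter A375 cells, matched for tumor size, given 30 mg/kg ip or saline for 2 days. Euthanized 48 h after first injection. Tumor lysates immunoblotted with anti-LC3B for GFP-LC3-I and GFP-LC3-II. n = 3; unpaired two-tailed t test versus saline.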

BT-474 = assay: Cytotoxicity against human BT-474 cells; format: functional; outline: as §3
[7] = Metabolic stability in human liver microsomes assessed as parent compound remaining preincubated for 15 mins followed by NADPH addition and measured after 1 hr by LC-MS/MS analysis; format: ADME, Microsome; settings: time 75 min, read-out: Stability; outline: as §2
[8] = Tolerability in CD1 mouse assessed as change in water intake at 69 micromol/kg, ip administered as 3 days on and 2 days off schedule and measured after 15 days; format: toxicity, organism-based; settings: in vivo, dose 69 µmol/kg
Outline: (§4)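 Female CD1 mice given 69 μmol/kg (31 mg/kg) ip, 3 days daily then 2 days off, or saline. Body weight, food intake and water intake monitored daily for 15 days. Weight expressed relative to the day before treatment (100%). Mean ± SEM, n = 3.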

[9] = Metabolic stability in dog liver microsomes assessed as parent compound remaining preincubated for 15 mins followed by NADPH addition and measured after 1 to 2 hrs by LC-MS/MS analysis; format: ADME, Canis lupus familiaris, Microsome; settings: time 75-135 min; outline: as §2
[10] = Metabolic stability in mouse liver microsomes assessed as parent compound remaining preincubated for 15 mins followed by NADPH addition and measured after 1 hr by LC-MS/MS analysis; format: ADME, Microsome; settings: time 75 min, read-out: Stability; outline: as §2
[11] = Metabolic stability in mouse liver microsomes assessed as half-life preincubated for 15 mins followed by UDPGA addition and measured after 2 hrs by LC-MS/MS analysis
HepG2 = assay: Cytotoxicity against human HepG2 cells; format: functional; outline: as §1
[12] = Metabolic stability in human liver microsomes assessed as parent compound remaining preincubated for 15 mins followed by NADPH addition and measured after 2 hrs by LC-MS/MS analysis; format: ADME, Microsome; settings: time 135 min, read-out: Stability; outline: as §2
A-375 [13] = assay: Antitumor activity against human A-375 cells xenografted in NMRI-Foxn1nu mouse assessed as reduction in tumor weight at 30 mg/kg, ip administered as 3 days on and 2 days off schedule and measured after 15 days; format: functional; set-up: scale not given: the % may be the effect or the level left; settings: time 15 day
Outline: (§5)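 Female NMRI-Foxn1nu mice with subcutaneous A375 flank tumors, grouped by matched tumor volume. Dosing: 30 mg/kg ip or saline, 3 days daily then 2 days off. Tumors measured by digital caliper until day 15. Excised tumors then sized as (W × D × L)/2 and weighed. n = 8; Mann–Whitney two-tailed test for the excised endpoints.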

A-375 [14] = assay: Antitumor activity against human A-375 cells xenografted in NMRI-Foxn1nu mouse assessed as reduction in tumor volume at 30 mg/kg, ip administered as 3 days on and 2 days off schedule and measured after 15 days; format: functional; set-up: scale not given: the % may be the effect or the level left; settings: time 15 day; outline: as §5
[15] = Tolerability in CD1 mouse assessed as change in body weight at 69 micromol/kg, ip administered as 3 days on and 2 days off schedule and measured after 15 days; format: toxicity, organism-based; settings: in vivo, 360 h, dose 69 µmol/kg, time 15 day; outline: as §4
[16] = Metabolic stability in dog liver microsomes assessed as half life preincubated for 15 mins followed by NADPH addition and measured after 1 to 2 hrs by LC-MS/MS analysis; format: ADME, Canis lupus familiaris, Microsome; settings: liver microsomes, time 75-135 min; outline: as §2
[17] = Half life in CD1 mouse at 10 mg/kg, ip measured upto 24 hrs; format: ADME, organism-based; settings: in vivo
Outline: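 Female CD1 mice given a single 10 mg/kg ip dose. Plasma concentration–time profile analyzed by noncompartmental analysis for half-life and volume of distribution. A two-compartment model was also fitted.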

[18] = Tolerability in CD1 mouse assessed as appearance of arched backs at 138 micromol/kg, ip; format: toxicity; settings: in vivo, dose 138 µmol/kg
Outline: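 Female CD1 mice given daily ip injections at 138 μmol/kg (62 mg/kg). Animals observed for arched backs and lethargy.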

[19] = Cytotoxicity against human OMM-1 cells; format: functional; outline: as §1
HEK293 = assay: Inhibition of REV-ERBbeta (unknown origin) transcription expressed in HEK293 cells harboring mutated RevRE incubated for 24 hrs by gaussia luciferase based assay; format: cell-based; settings: Homo sapiens
Outline: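 HEK-293 cells cotransfected with REV-ERBβ and a luciferase reporter bearing a mutated RevRE that REV-ERB cannot bind. Luciferase activity expressed as fold over DMSO vehicle. Mean ± SEM, n = 6.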

A-375 [20] = assay: Antitumor activity against human A-375 cells xenografted in NMRI-Foxn1nu mouse assessed as tumor growth inhibition at 30 mg/kg, ip administered as 3 days on and 2 days off schedule and measured after 15 days; format: functional; settings: A-375, 360 h, time 15 day, read-out: TGI; outline: as §5
Mus musculus = assay: In vivo inhibition of REV-ERB in human A375 cells xenografted in NMRI-Foxn1nu mouse assessed as increase in BMAL1 gene expression at 30 mg/kg, ip administered for 2 days and measured after 48 hrs

solubility kinetic at 24 h, 250 µM [2]: > 250 µM | half-life [4]: > 2 h | remaining at 1 h [7]: 81% | Stability [9]: 89% | remaining at 1 h [10]: 84% | t1/2 at 2 h [11]: > 2 h | remaining at 2 h [12]: 68% | half-life [16]: > 1 h | t1/2 [17]: 9.67 h
Compound: Fc1ccc(C2(NCc3ccc(F)c(CC4CCNCC4)c3)CCCC2)cc1
CC50 (A-375 [1]): 2.56 µM | Activity [3]: Toxic | CC50 [5]: > 30 µM | Activity (A-375 [6]): Active | CC50 (BT-474): 2.31 µM | Activity [8]: Non-Toxic | CC50 (HepG2): 1.49 µM | Activity (A-375 [13]): 56% | Activity (A-375 [14]): 60% | Activity [15]: Non-Toxic | Activity [18]: Non-Toxic | CC50 [19]: 1.14 µM | inhibition (HEK293): inactive | inhibition in vivo at 30 mg/kg (A-375 [20]): 55% | inhibition (Mus musculus): Active

Reference: ChEMBL document CHEMBL5344432, “Identification of a Dual Autophagy and REV-ERB Inhibitor with in Vivo Anticancer Efficacy” (J Med Chem, 2024)
